In ChEMBL document CHEMBL4699656, “Synthesis and structure-activity relationship of coumarins as potent Mcl-1 inhibitors for cancer treatment” (Bioorg Med Chem, 2021):

Key:
[1] = target: Induced myeloid leukemia cell differentiation protein Mcl-1 (Homo sapiens, UniProt Q07820); test: Displacement of FAM-Bid peptide from recombinant N-terminal His6x-tagged human Mcl-1 expressed in Escherichia coli BL21 (DE3) incubated for 30 mins by fluorescence polarization assay
A549 = test: Potentiation of taxol-induced cytotoxicity against human A549 cells assessed as fold reduction in taxol IC50 for inhibition of cell viability measured after 48 hrs by SRB assay; format: functional
Summary of the method: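 A549 cells in RPMI1640 with 10% FBS at 37°C, 5% CO2. Seeded at 6.5 × 10^3 cells/well and allowed to adhere 24 h. Then exposed 48 h to taxol alone or combined with the Mcl-1 inhibitor (0.0001–100 μM). TCA fixation at 4°C, SRB staining, and Tris-solubilized dye read at 570 nm. Growth inhibition taken relative to control. IC50 reported as mean of triplicates.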

Induced myeloid leukemia cell differentiation protein Mcl-1, sequence (Q07820 whole entry): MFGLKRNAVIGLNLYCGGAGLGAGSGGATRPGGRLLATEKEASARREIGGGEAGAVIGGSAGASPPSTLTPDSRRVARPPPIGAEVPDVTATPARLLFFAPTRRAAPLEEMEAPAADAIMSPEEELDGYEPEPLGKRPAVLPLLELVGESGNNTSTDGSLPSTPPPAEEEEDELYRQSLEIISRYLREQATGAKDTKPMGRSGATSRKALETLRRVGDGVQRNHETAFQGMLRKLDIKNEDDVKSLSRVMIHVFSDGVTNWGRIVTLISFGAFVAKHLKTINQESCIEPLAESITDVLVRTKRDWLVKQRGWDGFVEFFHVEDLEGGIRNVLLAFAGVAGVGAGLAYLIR

| IC50 [1] | Ki [1] | SMILES | fold change (FC) (A549) |
| --- | --- | --- | --- |
| 33.7 µM | 9.36 µM | O=C(O)Cc1cc(=O)oc2cc(O)c(O)cc12 | – |
| 3.27 µM | 0.65 µM | O=c1cc(-c2ccccc2)c2cc(O)c(O)cc2o1 | – |
| 28.6 µM | 5.26 µM | Cc1cc(=O)oc2cc(O)c(Cl)cc12 | – |
| 18.6 µM | 3.19 µM | O=c1cc(CCl)c2ccc(O)c(O)c2o1 | – |
| 26.3 µM | 10.8 µM | Cc1cc(=O)oc2c([N+](=O)[O-])c(O)ccc12 | – |
| 32.2 µM | 5.67 µM | O=c1cc(CO)c2ccc(O)c(O)c2o1 | – |
| 7.39 µM | 1.46 µM | Cc1cc(=O)oc2c(CN(C)C)c(O)c(O)cc12 | – |
| 30.6 µM | 6.59 µM | COc1ccc2c(CCl)cc(=O)oc2c1O | – |
| 21.8 µM | 4.81 µM | O=c1ccc2cc(O)c(O)c(CN3CCC(O)CC3)c2o1 | – |
| 32.9 µM | 7.15 µM | COc1ccc2c(CO)cc(=O)oc2c1O | – |
| 4.01 µM | 0.76 µM | O=c1cc(CO)c2cc(O)c(O)cc2o1 | – |
| 53.6 µM | 11.5 µM | CN(C)Cc1c(O)c(O)cc2ccc(=O)oc12 | – |
| 16.9 µM | 7.02 µM | COc1ccc2ccc(=O)oc2c1O | – |
| 34.6 µM | 9.17 µM | [N-]=[N+]=NCc1cc(=O)oc2cc(O)c(O)cc12 | – |
| 16.9 µM | 2.39 µM | COc1ccc2c(C)cc(=O)oc2c1O | – |
| 11.3 µM | 2.54 µM | Cc1cc(=O)oc2c(CN3CCCC3)c(O)c(O)cc12 | – |
| 59.2 µM | 21.3 µM | Cc1cc(=O)oc2c(CN3CCC(O)CC3)c(O)c(O)cc12 | – |

| IC50 [1] | Ki [1] | SMILES | fold change (FC) (A549) |
| --- | --- | --- | --- |
| 19.9 µM | 4.79 µM | CN(C)Cc1c(O)c(O)cc2oc(=O)ccc12 | – |
| 14.7 µM | 2.77 µM | O=c1ccc2c(CN3CCC(O)CC3)c(O)c(O)cc2o1 | – |
| 1.21 µM | 0.21 µM | O=c1cc(C(F)(F)F)c2cc(O)c(O)cc2o1 | >10 |
| 5.82 µM | 1.04 µM | O=c1cc(CCl)c2cc(O)c(O)cc2o1 | – |
| 30.9 µM | 5.47 µM | CCc1cc2c(C)cc(=O)oc2cc1O | – |
| 11.2 µM | 2.11 µM | Cc1cc(=O)oc2c(O)c(O)ccc12 [4-METHYLDAPHNETIN] | – |
| 6.28 µM | 1.19 µM | Cc1cc(=O)oc2cc(O)c(O)cc12 [4-METHYLESCULETIN] | – |
| 83.7 µM | 23.9 µM | O=c1ccc2cc(O)ccc2o1 [6-HYDROXYCOUMARIN] | – |
| 24.4 µM | 4.06 µM | O=c1ccc2ccccc2o1 [COUMARIN] | – |
| 11.8 µM | 1.75 µM | O=c1ccc2ccc(O)c(O)c2o1 [DAPHNETIN] | – |
| 8.77 µM | 1.49 µM | O=c1ccc2cc(O)c(O)cc2o1 [ESCULETIN] | – |
| 32.1 µM | 5.51 µM | COc1cc2ccc(=O)oc2c(O)c1O [FRAXETIN] | – |
| 104 µM | 22.1 µM | Cc1cc(=O)oc2cc(O)ccc12 [HYMECROMONE] | – |
| 51.5 µM | 15.9 µM | COc1cc2oc(=O)ccc2cc1O [ISOSCOPOLETIN] | – |
| 25.1 µM | 9.54 µM | COc1cc2ccc(=O)oc2cc1OC [SCOPARONE] | – |
| 22.6 µM | 13.4 µM | COc1cc2ccc(=O)oc2cc1O [SCOPOLETIN] | – |
| 21 µM | 3.81 µM | O=c1ccc2ccc(O)cc2o1 [UMBELLIFERONE] | – |

| SMILES | IC50 [1] | Ki [1] | fold change (FC) (A549) |
| --- | --- | --- | --- |
| COc1cc2cc([N+](=O)[O-])c(=O)oc2c([N+](=O)[O-])c1OC | 12.2 µM | 2.19 µM | – |
